A selection: hits, their analogues and other compounds. The true share with any hit is near 2.6%.
GSTO1 inh = counter-screen for RBBP9 inhibitors: inhibitors of human GSTO1. P78417. recombinant GSTO1, activity-based probe fluorescence polarization. inhibition, % at 5.96 µM. hit rate 1.1% among 300,000. AID 1974;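 active = inhibition above the campaign mean inhibition plus 3 SD, cut at about 35% in these data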;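 note: 0% = GSTO1-1 with DMSO and 100% = wells lacking GSTO1-1 enzyme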
PAD4 FP inh = blocks human protein arginine deiminase 4; AID 485272; recombinant PAD4, RCA probe fluorescence polarization; hit rate 0.41% among 330,000; Q9UM07; inhibition, % at 6.36 µM;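 active = percent inhibition above a cutoff equal to the mean of all tested compounds plus 3 SD, cut at about 15% in these data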;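 note: 0% = PAD4 with RCA probe and DMSO and 100% = probe without PAD4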
Target sequence (Q9UM07 whole entry, looked up): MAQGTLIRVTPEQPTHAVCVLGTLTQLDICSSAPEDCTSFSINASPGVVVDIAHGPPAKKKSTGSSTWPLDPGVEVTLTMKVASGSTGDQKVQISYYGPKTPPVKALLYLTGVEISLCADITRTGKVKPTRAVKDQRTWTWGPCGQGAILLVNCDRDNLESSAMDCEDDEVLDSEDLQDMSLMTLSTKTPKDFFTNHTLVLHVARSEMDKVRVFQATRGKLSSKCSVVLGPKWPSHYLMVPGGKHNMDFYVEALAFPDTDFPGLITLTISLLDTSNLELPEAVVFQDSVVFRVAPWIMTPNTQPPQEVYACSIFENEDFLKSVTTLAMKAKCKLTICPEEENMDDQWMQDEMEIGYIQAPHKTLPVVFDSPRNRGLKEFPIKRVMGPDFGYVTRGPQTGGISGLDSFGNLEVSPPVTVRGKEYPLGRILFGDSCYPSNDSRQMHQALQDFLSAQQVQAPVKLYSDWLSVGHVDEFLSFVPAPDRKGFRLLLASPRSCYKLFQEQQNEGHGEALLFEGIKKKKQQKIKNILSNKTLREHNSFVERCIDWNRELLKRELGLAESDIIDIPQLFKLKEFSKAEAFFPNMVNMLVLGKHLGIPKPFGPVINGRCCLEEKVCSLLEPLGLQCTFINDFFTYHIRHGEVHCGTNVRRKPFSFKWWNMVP
PRMT1 FP inh = blocks human protein arginine methyltransferase 1; Q99873; recombinant PRMT1, activity-based probe fluorescence polarization; inhibition, % at 2.79 µM; hit rate 1.3% among 370,000; AID 652257;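 active = inhibition above about 21% made by adding two undisclosed values, limit read from the data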
TDP2 inh = blocks human TDP2 phosphodiesterase activity; inhibition, % at 12.8 µM; recombinant TDP2, T5PNP hydrolysis, p-nitrophenol absorbance 415 nm; AID 720702; O95551; hit rate 0.34% among 370,000;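 active = inhibition above the mean of all tested compounds plus 3 SD, set per campaign, cut at about 25% in these data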;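 note: 0% = DMSO with enzyme and 100% = buffer with substrate but no TDP2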
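Assay system: recombinant human TDP2 / Reagent: T5PNP substrate at 5 mM, a TopII-DNA adduct mimic / Measured by: epi absorbance from released p-nitrophenol / Evaluation: % inhibition relative to enzyme-containing and enzyme-free wells / Control set: enzyme-free and DMSO wells / Replicates: each compound tested once, singlicate / Schedule: enzyme reaction with compound for 2 h at 37 °C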
Apaf-1 inh = inhibitors of human Apaf-1 apoptosome | O14727 | reconstituted apoptosome caspase-3 activity, DEVD-Rh110 fluorescence | inhibition, % at 20 µM | hit rate 0.71% among 330,000; active = inhibition of at least 40% at 20 µM;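 note: plate controls were DMSO wells for no effect and DEVD-CHO caspase inhibitor wells for full effect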
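Assay system – apoptosome proteins · Medium – Hepes buffer, pH 7.5 · Also added – cytochrome c with DEVD-Rh110 · Timing – 30 min compound preincubation, 50 min activation, room temperature · Detection – Rh110 fluorescence, excitation 480 nm, emission 540 nm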
Apaf-1 inh conf2 = confirmation of Apaf-1 inhibitors; shares compounds with Apaf-1 inh; reconstituted apoptosome, caspase-3 DEVD-Rh110 fluorescence; inhibition, % at 20 µM; hit rate 25% among 1,800; AID 504614;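 active = mean inhibition of at least 40% at 20 µM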;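 note: plate controls were DMSO wells for no effect and DEVD-CHO caspase inhibitor control wells for full effect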
Rh110 interf inh = Rh110 signal interference in Apaf-1 inhibitor counter-screen; shares compounds with Apaf-1 inh; Rh110 fluorescence interference, quenched caspase reaction; activation (fluorescence interference), % at 20 µM; 1,800 tested, under 10 active; AID 504615;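 active = signal rise of 40% or more at 20 µM, treated as a fluorescence artifact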
Fluor interf inh = shows fluorescence interference in the Apaf-1 inhibitor assay format; shares compounds with Apaf-1 inh; IC50, µM; 460 tested, under 10 active; AID 588538; fluorescence interference counterscreen, Apaf-1 assay format; call rule not given here
* marks the source's active call; other numbers are inactive results; . = no result given; ! = not active in a repeat.

SMILES | GSTO1 inh | PAD4 FP inh | PRMT1 FP inh | TDP2 inh | Apaf-1 inh | Apaf-1 inh conf2 | Rh110 interf inh | others
CCC(CO)Oc1cc(NCc2ccncc2)c2ncn(C(C)C)c2c1 (centres undefined) | . | -5 | 1 | 10 | 41* | 17 | -393
O=c1c2ccccc2sc2ccc(NCCCN3CCOCC3)cc12 | 2 | 5 | 3 | 5 | 28 | . | .
Cc1ccc(-n2c(C)cc(-c3csc(N)n3)c2C)cc1 | -3 | -1 | 18 | 1 | -14 | . | .
CN1CCN(CCCN2c3ccccc3Sc3ccc(C(F)(F)F)cc32)CC1 | 2 | -3 | -1 | -1 | 54* | 11 | 8
Cn1c(NC(=O)c2ccc(Cl)s2)cc(=O)n(C)c1=O | 0 | 2 | -1 | -13 | 66* | 10 | -3
CN1CCN(c2ccc(NC(=O)c3cc([N+](=O)[O-])ccc3N3CCOCC3)cc2)CC1 | -1 | -2 | -2 | -8 | 11 | . | .
CC(=Nc1ccccc1C(F)(F)F)c1ccncc1 | -4 | -1 | 3 | 1 | 5 | . | .
CCOC(=O)c1c(C)n(-c2ccc(C)cc2)c2c(CC(C)=O)c(Br)c(OC)c(O)c12 | 2 | -6 | -3 | -4 | -5 | . | .
CCCNC(=O)NS(=O)(=O)c1ccc(Cl)cc1 | 7 | -4 | -3 | -7 | -1 | . | .
COc1ccc(OCc2cc(C(=O)NC3CCOCC3)no2)c2ccccc12 | 23 | -10 | 0 | 18 | 41* | 37 | -3
O=[N+]([O-])c1cc(F)c2cccnc2c1O | 58* | 1 | 3 | 6 | 64* | 29 | 8
CCNCC(=O)N1c2ccccc2CCc2ccc(NC(C)=O)cc21 | -2 | -1 | -1 | 3 | 3 | . | .
COc1cc(C(=O)NCC(C)(C)CNC(=O)c2cc(OC)c(OC)c(OC)c2)cc(OC)c1OC | -4 | -1 | 0 | -7 | -13 | . | .
CCN(CC)CCNC(=O)c1ccc(NC(=O)C2CC(=O)N(CCc3ccc(OC)c(OC)c3)C2)cc1 (centres undefined) | . | -6 | -2 | -3 | 47* | 31 | 0
COC(=O)c1ccc2c(=O)n(CCCCCC(=O)N3CCN(c4ccccc4)CC3)c(=O)[nH]c2c1 | -2 | -4 | 5 | 15 | 47* | 12 | 4
CC1(C(=O)Nc2cccc3ccccc23)CC1(Br)Br (centres undefined) | 16 | 0 | 8 | 5 | 56* | 16 | 4
CC(C)[C@H](CN1CCC[C@H]1CN1C(N)=NC[C@@H]1Cc1ccccc1)N1C[C@@H](Cc2ccccc2)N(CCc2ccc(Cl)c(Cl)c2)C1=N | . | -4 | . | . | 82* | 40 | 8
NC(=O)c1nsc(C(=O)N(Cc2ccco2)C(C(=O)NCc2ccc(F)cc2)c2ccc(O)cc2)c1N (centres undefined) | 1 | 2 | -4 | 10 | 8 | . | .
CCN(CC)CCn1c2c(c(SCC(=O)Nc3nc4ccc(C)cc4s3)nc1=O)CCC2 | 7 | 10 | -5 | -26 | 16 | . | .
C#CCNC(=O)C[C@H]1C[C@@]2(C(=O)OC)C(=C[C@H](C3CCCC3)O[C@@H]2C)N(Cc2ccco2)C1=O | . | . | 4 | -2 | . | . | .
O=C(C[n+]1cccc(C(=O)N/N=C/c2ccc(Br)cc2)c1)c1ccccc1 | . | -9 | -5 | -20 | 50* | 15 | 1
CCCc1cc(=O)oc2c3c(c4c(c12)OC(C)(C)C=C4)OC(C)C(C)C3O (centres undefined) | 0 | 1 | -5 | -5 | 53* | 47* | 12 | Fluor interf inh=>100
O=C1Nc2ccccc2-n2nnnc2C1N1CCc2ccccc2C1 (centres undefined) | . | . | -2 | -4 | . | . | .
O=C(CSc1ccc2c(c1)OCCO2)Nc1ccc(Cl)cn1 | 5 | 3 | 6 | -8 | -6 | . | .
COc1cccc(OC(C)CCN2CCC(C(O)(c3ccccc3)c3ccccc3)CC2)c1 (centres undefined) | . | . | 0 | -8 | . | . | .
SMILES | GSTO1 inh | PAD4 FP inh | PRMT1 FP inh | TDP2 inh | Apaf-1 inh | Apaf-1 inh conf2 | Rh110 interf inh | others
CCC[C@H]1[C@@H](NC(=O)/C=C/c2ccccc2)CC[C@@]23CCCN2C(=O)CCC[C@@H]13 | . | . | 2 | 0 | . | . | .
COC(=O)CCC(=O)OC1(C)C(=O)C=C2C=C(C3CC3)N(C3CCCC3)C=C2C1=O (centres undefined) | 26 | -5 | 10 | 24 | 67* | 38 | 8
COc1ccc(-n2nc(C(=O)NCC(=O)NC3CCCC(C)C3C)c3ccccc3c2=O)cc1 (centres undefined) | 1 | -4 | 0 | -1 | 51* | 36 | 6
CN(C)c1cccc2c1c(NC(=O)c1ccc(F)cc1)nn2C | 7 | -1 | 3 | 8 | 92* | 16 | 1
CC(C)[C@@H]1CN=C(N)N1C[C@@H]1CCCN1C[C@H](C)N1C[C@@H](Cc2ccccc2)N(CCc2ccc(Cl)c(Cl)c2)C1=N | . | -2 | . | . | 54* | 13 | -1
N#CC1=C2SCN(Cc3ccccc3)CN2C(=O)CC1c1ccccc1F (centres undefined) | 8 | 5 | . | . | 24 | . | .
Cc1ccc(S(=O)(=O)NC2=C(N3CCN(Cc4ccccc4)CC3)C(=O)c3ccccc3C2=O)cc1 | 6 | -5 | -4 | 1 | 3 | . | .
CC(C)CN1C(=O)C[C@]2(C(=O)N(C)c3ccc(NC(=O)c4cc(F)ccc4F)cc32)C1c1ccccc1 (some centres undefined) | . | . | -1 | 3 | . | . | .
CCOC(=O)c1c2ccc(OCC(=O)NN)cc2n2ccccc12 | 40* | -2 | 2 | 4 | 42* | 53* | 0 | Fluor interf inh=>100
COc1ccc2oc(C(=O)OCC(=O)/C(C#N)=C(\C)N)c(C)c2c1 | 5 | -1 | 0 | 6 | -4 | . | .
Cc1ccc(-c2nnc(CSc3nnc(COc4cccc5ccccc45)n3-c3ccccc3)o2)cc1 | -11 | 0 | 2 | 1 | 44* | 47* | -3 | Fluor interf inh=>100
CC1=[N+](C)c2ccc3ccccc3c2C1(C)C | -68 | -56 | 5 | 16 | 42* | 16 | 1
CCCCc1oc2ccccc2c1C(=O)c1cc(I)c(OCCN(CC)CC)c(I)c1 | -2 | -5 | 2 | . | 53* | 6 | 13
COc1ccc2c(c1)Cc1sc(NC(=O)c3ccccc3)nc1-2 | 2 | -6 | 1 | 19 | 83* | 60* | 6 | Fluor interf inh=>100
O=C1/C(=C/c2cccnc2)SC(=S)N1c1ccccc1 | 5 | -5 | 7 | -9 | -6 | . | .
CN1C2=N[C@@H](c3ccc4c(c3)OCO4)CC(=O)N2/C(=C\c2ccccc2)[C@H]1c1ccccc1 | . | . | 1 | 3 | . | . | .
COc1ccccc1-n1c(C)nc2cc(C(=O)NCC3CCCO3)ccc21 (centres undefined) | 3 | 1 | -4 | 7 | -5 | . | .
C#CCOCCOCCOCCNc1nc(N2CCN(C(=O)[C@H](CCC(=O)O)n3cc(C(N)CC(C)C)nn3)CC2)nc(N2CCN(C(=O)[C@H](Cc3cc4ccccc4[nH]3)n3cc(C(N)[C@H](C)CC)nn3)CC2)n1 (some centres undefined) | -3 | 1 | . | . | 0 | . | .

Bioassay records (PubChem BioAssay)
